Bioassay records (PubChem BioAssay)
Rad51 HR inh = human RAD51 strand exchange inhibitors, primary screen, biochemical, fluorescence. hRad51 DNA strand exchange, fluorescence dequenching. inhibition, % at 10 µM. 0.085% of 200,000 active;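 active means inhibition above 40% at the single screening dose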
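Material: human Rad51–ssDNA filaments; Probe or stimulus: labelled 47-mer dsDNA for strand exchange; Doses: single 10 µM dose; Incubation: 37 °C 15-min filament assembly, 30-min compound preincubation, 15-min exchange; Technique: FRET fluorescence dequenching, excitation 485 nm, emission 520 nm; Measure: Fluorescence-based percent inhibition, control- and blank-normalised; Benchmarks: plate control and blank wells.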
Cl transport mod = KCC2 cotransporter modulators, thallium flux, primary screen, cell-based, HEK293 KCC2, FluoZin-2 fluorescence, MLSMR | KCC2 cells, thallium flux FluoZin-2 fluorescence | 2.2% of 190,000 active | Solute carrier family 12 member 5 (Homo sapiens), Q9H2X9 | B-score of Tl+ flux slope (higher = more flux/activation; lower = inhibition) at 10 µM;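 active means thallium flux slope and its plate-corrected score both differing from the plate sample mean at a set confidence after two filtering rounds, in either direction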;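 further: slope of fluorescence scaled to starting intensity during 10 to 20 s after thallium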
CHT inh = inhibitors of human choline transporter CHT. 0.86% of 310,000 active. B-score at 10 µM. CHT-expressing cells, membrane potential dye, choline response; stronger effect = lower value;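 active means B-score over 3 SD under the library average, and starting fluorescence ratio not unusually high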;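 further: choline stimulus applied at its EC90 after an EC20 pre-addition; B-score computed on integrated fluorescence ratio after choline addition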
Target sequence (Q9GZV3 whole entry, looked up): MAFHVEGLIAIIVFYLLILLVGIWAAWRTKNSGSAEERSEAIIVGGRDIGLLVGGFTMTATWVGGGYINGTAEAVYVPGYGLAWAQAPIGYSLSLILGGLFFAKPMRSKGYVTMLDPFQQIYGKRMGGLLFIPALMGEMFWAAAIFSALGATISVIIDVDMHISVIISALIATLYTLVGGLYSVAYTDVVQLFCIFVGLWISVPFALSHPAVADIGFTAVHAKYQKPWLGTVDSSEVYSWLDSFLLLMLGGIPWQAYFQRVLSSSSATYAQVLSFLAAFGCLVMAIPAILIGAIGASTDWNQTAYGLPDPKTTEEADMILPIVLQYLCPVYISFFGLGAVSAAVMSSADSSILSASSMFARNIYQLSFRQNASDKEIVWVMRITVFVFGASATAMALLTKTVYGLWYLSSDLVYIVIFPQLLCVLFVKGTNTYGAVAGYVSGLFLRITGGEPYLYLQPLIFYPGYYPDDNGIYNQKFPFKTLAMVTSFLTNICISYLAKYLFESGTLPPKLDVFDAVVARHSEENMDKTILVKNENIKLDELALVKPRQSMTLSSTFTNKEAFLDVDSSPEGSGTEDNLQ
CHT allo act = CHT positive allosteric modulators, primary screen, cell-based, membrane potential dye, choline EC20 | High affinity choline transporter 1 (Homo sapiens), Q9GZV3 | CHT-expressing cells; stronger effect = higher value; LV-AA mutant CHT in HEK293 cells | B-score at 10 µM | 0.49% of 310,000 active | AID 488977, 2010;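 active means initial fluorescence not abnormally high and integrated response B-score, plate-corrected, over 3 SD above library mean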
KCC2 secondary = KCC2 modulators in sodium-free buffer, confirmation, cell-based, HEK293 KCC2, thallium flux, secondary assay | shares compounds with Cl transport mod | FluoZin2 fluorescence; stronger effect = higher value | normalised thallium flux (F/F0 slope) at 10 µM | 15% of 3,700 active | AID 1713, 2009;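 active means thallium flux slope above the same plate's solvent-only control mean plus 3 SD; inconclusive means the two replicate wells disagree; inactive means no significant difference from solvent-only control wells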
KCC2 bumet counter = thallium flux persisting under bumetanide in KCC2 cells, confirmation, counter-screen for KCC2 modulator project, cell-based, HEK293 KCC2, FluoZin2, secondary assay 3. normalized thallium flux at 10 µM. HEK293-KCC2 + bumetanide/ouabain; stronger effect = higher value. 49% of 3,700 active. shares compounds with Cl transport mod;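 active means thallium entry rate above the same plate's blocked-transporter control wells by more than 3 SD; inconclusive means the two repeat wells disagree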;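 further: raw slope of fluorescence over initial fluorescence between 10 and 20 s after thallium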
KCC2 sec2 = KCC2 modulators without ouabain present, confirmation, cell-based, HEK293 KCC2, thallium flux, FluoZin2, secondary assay 2; shares compounds with Cl transport mod; thallium flux FluoZin2 fluorescence; actives lie on both sides; F/F0 rise rate, 10–20 s post-thallium; normalized thallium flux at 10 µM; 23% of 3,700 active; AID 1715, 2009;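 active means thallium flux slope more than 3 SD above or below the plate's solvent-only control mean, mostly below; inconclusive means the two repeat wells disagreed; inactive means no significant shift from solvent-only controls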
HEK counter1 = thallium flux modulation in parental HEK cells, confirmation, counter-screen for KCC2 modulator project, cell-based, counterscreen 1. 46% of 3,700 active. shares compounds with Cl transport mod. thallium flux rate (normalised fluorescence) at 10 µM. HEK293 parental cells, thallium flux FluoZin2, ouabain; baseline-ratio fluorescence slope, 10–20 s after thallium;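 active means thallium flux rate significantly above the same plate's solvent-only control wells, beyond their mean plus 3 SD; inconclusive means the two replicate wells gave conflicting results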
KCC2 ouabain = KCC2 inhibitors and activators, ouabain retest, confirmation, HEK-KCC2 cells; 48% of 3,700 active; HEK293-KCC2, thallium flux FluoZin2 fluorescence; bidirectional: low = inhibitor, high = activator; raw Tl+ flux slope (below DMSO = inhibition, above = activation) at 10 µM; shares compounds with Cl transport mod;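 active means thallium flux slope beyond 3 SD from same-plate DMSO control mean in most replicates, usually higher, sometimes lower; inconclusive means repeat tests gave conflicting results; inactive means no significant difference from controls in most replicates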;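 further: slope of initial-normalized fluorescence between seconds 10 and 20 after thallium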
HEK counter2 = native HEK Tl+ uptake effects, second counter-screen – HEK cells, counterscreen 2, counter-screen for KCC2 modulator project, confirmation. shares compounds with Cl transport mod. AID 1718, 2009. 33% of 3,700 active. thallium flux slope at 10 µM. HEK293 parental, thallium flux FluoZin-2 fluorescence slope;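 active means thallium flux slope above the same plate's solvent-control mean plus 3 SD in both duplicate wells; inconclusive means duplicate wells that disagreed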;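 further: run without ouabain in cells lacking the KCC2 cotransporter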
Of the large screens only hits and unclear results are named; the others gave an inactive call (follow-up assays come after a bar, where shown). The list is not random: actives were taken first. Their share in the collection is about 2.6%.

C(=N\NC1=Nc2cccc3cccc1c23)/c1cccnc1	Cl transport mod -3.8 | KCC2 secondary inactive | KCC2 bumet counter inconclusive | KCC2 sec2 inactive | HEK counter1 inactive | KCC2 ouabain 0.016 | HEK counter2 inactive
COc1ccc(S(=O)(=O)N2CCN(C(=O)c3sccc3-c3ccccc3)CC2)cc1	none (no result: Rad51 HR inh, Cl transport mod)
COc1ccc(CCNC(=O)C2CCN(C(=O)c3ccccc3C)CC2)cc1	none (no result: Rad51 HR inh, Cl transport mod)
O=C(N/N=C/c1ccc([N+](=O)[O-])o1)c1sc2ccccc2c1Cl	Cl transport mod 17 | KCC2 secondary 0.018 | KCC2 bumet counter 0.1 | KCC2 sec2 inactive | HEK counter1 0.019 | KCC2 ouabain 0.054 | HEK counter2 0.012
Cc1ccccc1-c1nc(CS(=O)(=O)CC(=O)NCc2ccccc2)c(C)o1	Cl transport mod -5 | KCC2 secondary inactive | KCC2 bumet counter inactive | KCC2 sec2 inconclusive | HEK counter1 inactive | KCC2 ouabain inconclusive | HEK counter2 inactive
O=C1/C(=C/c2cccs2)NC(=S)N1C1CC1	Cl transport mod 43 (no result: Rad51 HR inh) | KCC2 secondary 0.016 | KCC2 bumet counter 0.089 | KCC2 sec2 0.049 | HEK counter1 0.06 | KCC2 ouabain 0.07 | HEK counter2 0.033
O=C(N/N=C\c1ccccn1)c1ccccc1O	Cl transport mod 5.4 | KCC2 secondary inactive | KCC2 bumet counter 0.013 | KCC2 sec2 inconclusive | HEK counter1 0.015 | KCC2 ouabain 0.022 | HEK counter2 0.017
O=C(Nc1ccc2c(c1)OCO2)C1CC(=O)N(c2ccccc2)C1 (stereo not drawn)	none (no result: Rad51 HR inh, Cl transport mod)
COC(=O)c1c(NC(=O)C2CCCCC2)sc2c1CC(C)(C)NC2(C)C	none (no result: Rad51 HR inh, Cl transport mod)
CCCCOc1ccc(-c2nnn(CC(=O)NCc3ccco3)n2)cc1	none
C=C/C(C)=C/CC1C(=C)CCC2C(C)(C(=O)O)CCCC12C (stereo not drawn)	Cl transport mod 2.3 | KCC2 secondary inactive | KCC2 bumet counter 0.0092 | KCC2 sec2 inactive | HEK counter1 0.012 | KCC2 ouabain inconclusive | HEK counter2 0.014
O=C(Cn1cnc2ccccc21)c1ccc(Br)cc1	none
CC(C)c1nn(-c2cc(C(F)(F)F)ccn2)c(=O)o1	none (no result: Cl transport mod)
O=c1nc(SCc2c(F)cccc2Cl)nc(-c2ccc(Cl)cc2)[nH]1	none
OCC[C@@H]1C[C@@H](O)[C@H](O)[C@@]2(CCc3ccccc3CO2)O1	none (no result: Rad51 HR inh, Cl transport mod)
COc1ccc(-c2csc3ncnc(N4CCN(c5ccc(OC)cc5)CC4)c23)cc1	none (no result: Rad51 HR inh, Cl transport mod)
Cc1cc(N2C(=O)c3ccc(C(=O)Nc4ccc(CC(=O)O)cc4)cc3C2=O)no1	none (no result: Rad51 HR inh, Cl transport mod)
Cc1ccccc1OCC(=O)N=Nc1c(O)n(C)c2ccccc12	Cl transport mod 28 | KCC2 secondary inconclusive | KCC2 bumet counter 0.029 | KCC2 sec2 inactive | HEK counter1 0.029 | KCC2 ouabain 0.031 | HEK counter2 0.022
CCN(CC)S(=O)(=O)c1cccc(NC(=O)C(=O)c2c(-c3ccccc3)cc3ccccn23)c1	Cl transport mod -2.9 (no result: Rad51 HR inh) | KCC2 secondary inactive | KCC2 bumet counter inactive | KCC2 sec2 inactive | HEK counter1 inactive | KCC2 ouabain inactive | HEK counter2 inactive
CN1CCN(C(=O)c2ccc(CS(=O)(=O)c3c(Cl)cccc3Cl)o2)CC1	Cl transport mod -3.3 | KCC2 secondary inactive | KCC2 bumet counter inactive | KCC2 sec2 inactive | HEK counter1 inactive | KCC2 ouabain inactive | HEK counter2 inactive
Cc1nc(NC(=O)c2ccco2)sc1C(=O)Nc1ccc(Br)cc1	Cl transport mod -5.3 | KCC2 secondary inactive | KCC2 bumet counter inactive | KCC2 sec2 inconclusive | HEK counter1 inactive | KCC2 ouabain inactive | HEK counter2 inactive
O=C(c1ccccc1)c1ccc(OCCOCCN2CCN(Cc3ccccc3)CC2)cc1	none
Cc1ccc(NC(=O)c2ccc(Cl)cc2Cl)cc1O	none
CN1C(=O)C(=O)N(CC(=O)N2CCc3ccccc32)C1=O	none
O=C(NNC(=O)c1ccc(Oc2cc(Cl)cc(Cl)c2)o1)c1ccccc1	Cl transport mod 28 | KCC2 secondary 0.014 | KCC2 bumet counter 0.051 | KCC2 sec2 inactive | HEK counter1 0.02 | KCC2 ouabain 0.036 | HEK counter2 0.012
O=C(COc1ccc2ccccc2c1)N/N=C/c1ccccn1	Cl transport mod -3.8 | KCC2 secondary inactive | KCC2 bumet counter inactive | KCC2 sec2 0.025 | HEK counter1 inactive | KCC2 ouabain inconclusive | HEK counter2 inactive
COc1ccc(CCCC(=O)NCCc2ccccc2)cc1	none (no result: Rad51 HR inh, Cl transport mod)
COc1cc(C(=O)N2CCCN(c3nc4cc(C)ccc4cc3C#N)CC2)cc(OC)c1OC	none (no result: Cl transport mod)
CN(C)S(=O)(=O)c1cccc(NC(=S)N/N=C/c2ccco2)c1	Cl transport mod 6.3 | KCC2 secondary inactive | KCC2 bumet counter 0.0075 | KCC2 sec2 inactive | HEK counter1 0.0094 | KCC2 ouabain inactive | HEK counter2 0.012
Cc1ccc(Cl)cc1NC(=O)CCC(=O)O	none
O=C(Nc1nc(SCc2ccc(F)cc2)ns1)c1ccco1	Cl transport mod -3.7 | KCC2 secondary inactive | KCC2 bumet counter inconclusive | KCC2 sec2 0.021 | HEK counter1 inconclusive | KCC2 ouabain 0.012 | HEK counter2 inactive
